Each structure is given as a SMILES string.

Test [1] concerns Tumor Cell line. Briefly: Tested for in vitro inhibitory activity against drug concentration causing 50% cell growth inhibition in 56 human tumor cell lines derived from leukemia; log10 GI50. It is filed as functional. In short, it runs like this: (§1)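 NCI screen: cells plated on day 0 (mostly 20 000 cells/well) and preincubated drug-free for 24 h. Drug then added at five 10-fold dilutions for 48 h. Cells were fixed in situ, stained with sulforhodamine B, and the solubilized bound dye read spectrophotometrically. GI50, the concentration giving 50% growth inhibition versus control, was taken from dose-response curves.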

The test system of test [2] is P388. The experiment in a line: Tested for in vitro inhibitory activity against drug concentration causing 50% cell growth inhibition in P388/ADR cell lines; log10 GI50. It is filed as functional, Homo sapiens. Particulars: Mus musculus. In short, it runs like this:
as §1

The test system of test [3] is Tumor Cell line. The experiment in a line: Tested for in vitro inhibitory activity against drug concentration causing 50% cell death inhibition in 56 human tumor cell lines derived from leukemia in test 1; log10 LC50. It counts as functional. Particulars: read-out: Log LC50 (the source's name) (converted). In outline:
(§2)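 NCI 56-line human tumour panel screen. Cells were seeded in 96-well plates on day 0, mostly at 20 000 cells/well, and preincubated 24 h without drug. Drug was then added at five 10-fold dilutions for a further 48 h. Cells were fixed in situ and stained with SRB, and bound dye was read spectrophotometrically. GI50, TGI (0% growth) and LC50 (−50% growth) were taken versus control. Values are mean-graph midpoints (log10) per test.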

Test [4] has as its system Tumor Cell line. Briefly: Tested for in vitro inhibitory activity against drug concentration causing 50% cell death inhibition in 56 human tumor cell lines derived from Renal cancer in test 8; log10 LC50. Particulars: read-out: Log LC50 (the source's name) (converted). It is filed as functional. In short, it runs like this:
as §2

Test [5] concerns Tumor Cell line. Briefly: Tested for in vitro inhibitory activity against drug concentration causing total cell growth inhibition in 56 human tumor cell lines derived from Melanoma in test 6; log10 TGI50. It is filed as functional. Particulars: read-out: Log TGI (converted). In short, it runs like this: as §2
Test [6] concerns Tumor Cell line. The experiment in a line: Tested for in vitro inhibitory activity against drug concentration causing 50% cell growth inhibition in 56 human tumor cell lines derived from leukemia in test 1; log10 GI50. It counts as functional. In short, it runs like this: as §2
Test [7] relates to Tumor Cell line. Briefly: Tested for in vitro inhibitory activity against drug concentration causing total cell growth inhibition in 56 human tumor cell lines derived from ovarian cancer in test 7; log10 TGI50. Particulars: read-out: Log TGI (converted). It counts as functional. In outline: as §2
In test [8] the test system is Tumor Cell line. The experiment in a line: Tested for in vitro inhibitory activity against drug concentration causing total cell growth inhibition in 56 human tumor cell lines derived from leukemia in test 9; log10 TGI50. It is filed as functional. Particulars: read-out: Log TGI (converted). In short, it runs like this:
as §2

Test [9] concerns Tumor Cell line. Briefly: Tested for in vitro inhibitory activity against drug concentration causing total cell growth inhibition in 56 human tumor cell lines derived from leukemia in test 1; log10 TGI50. It is filed as functional. Particulars: read-out: Log TGI (converted). In short, it runs like this:
as §2

In test [10] the test system is Tumor Cell line. The experiment in a line: Tested for in vitro inhibitory activity against drug concentration causing 50% cell death inhibition in 56 human tumor cell lines derived from leukemia in test 9; log10 LC50. It is filed as functional. Particulars: read-out: Log LC50 (the source's name) (converted). In outline:
as §2

Test [11] deals with Tumor Cell line. The experiment in a line: Tested for in vitro inhibitory activity against drug concentration causing 50% cell growth inhibition in 56 human tumor cell lines derived from colon cancer in test 4; log10 GI50. It counts as functional. In outline:
as §2

The test system of test [12] is Tumor Cell line. The experiment in a line: Tested for in vitro inhibitory activity against drug concentration causing 50% cell death inhibition in 56 human tumor cell lines derived from CNS cancer in test 5; log10 LC50. Particulars: read-out: Log LC50 (the source's name) (converted). It counts as functional. In short, it runs like this:
as §2

In test [13] the test system is Tumor Cell line. The experiment in a line: Tested for in vitro inhibitory activity against drug concentration causing total cell growth inhibition in 56 human tumor cell lines derived from CNS cancer in test 5; log10 TGI50. It counts as functional. Particulars: read-out: Log TGI (converted). In short, it runs like this: as §2
Test [14] concerns Tumor Cell line. The experiment in a line: Tested for in vitro inhibitory activity against drug concentration causing 50% cell death inhibition in 56 human tumor cell lines derived from colon cancer in test 4; log10 LC50. It counts as functional. Particulars: read-out: Log LC50 (the source's name) (converted). In outline:
as §2

The subject of test [15] is Tumor Cell line. The experiment in a line: Tested for in vitro inhibitory activity against drug concentration causing total cell growth inhibition in 56 human tumor cell lines derived from Non small cell lung cancer in test 2; log10 TGI50. It counts as functional. Particulars: read-out: Log TGI (converted). In short, it runs like this: as §2
For test [16], the system named is Tumor Cell line. The experiment in a line: Tested for in vitro inhibitory activity against drug concentration causing 50% cell growth inhibition in 56 human tumor cell lines derived from small-cell-lung cancer in test 3; log10 GI50. It is filed as functional. In short, it runs like this:
as §2

The subject of test [17] is Tumor Cell line. The experiment in a line: Tested for in vitro inhibitory activity against drug concentration causing total cell growth inhibition in 56 human tumor cell lines derived from small-cell-lung cancer in test 3; log10 TGI50. It counts as functional. Particulars: read-out: Log TGI (converted). In short, it runs like this:
as §2

Test [18] has as its system Tumor Cell line. Briefly: Tested for in vitro inhibitory activity against drug concentration causing 50% cell death inhibition in 56 human tumor cell lines derived from Non small cell lung cancer in test 2; log10 LC50. It counts as functional. Particulars: read-out: Log LC50 (the source's name) (converted). In short, it runs like this: as §2
Test [19] relates to Tumor Cell line. The experiment in a line: Tested for in vitro inhibitory activity against drug concentration causing 50% cell death inhibition in 56 human tumor cell lines derived from small cell lung cancer in test 3; log10 LC50. It counts as functional. Particulars: read-out: Log LC50 (the source's name) (converted). In outline:
as §2

In test [20] the test system is Tumor Cell line. Briefly: Tested for in vitro inhibitory activity against drug concentration causing 50% cell death inhibition in 56 human tumor cell lines derived from Melanoma in test 6; log10 LC50. It counts as functional. Particulars: read-out: Log LC50 (the source's name) (converted). In outline: as §2
The test system of test [21] is Tumor Cell line. Briefly: Tested for in vitro inhibitory activity against drug concentration causing 50% cell growth inhibition in 56 human tumor cell lines derived from Ovarian cancer in test 7; log10 GI50. It counts as functional. In short, it runs like this:
as §2

The subject of test [22] is Tumor Cell line. Briefly: Tested for in vitro inhibitory activity against drug concentration causing 50% cell growth inhibition in 56 human tumor cell lines derived from leukemia in test 9; log10 GI50. It counts as functional. In outline:
as §2

In test [23] the test system is Tumor Cell line. The experiment in a line: Tested for in vitro inhibitory activity against drug concentration causing 50% cell growth inhibition in 56 human tumor cell lines derived from Melanoma in test 6; log10 GI50. It counts as functional. In outline:
as §2

Test [24] deals with Tumor Cell line. Briefly: Tested for in vitro inhibitory activity against drug concentration causing total cell growth inhibition in 56 human tumor cell lines derived from Renal cancer in test 8; log10 TGI50. Particulars: read-out: Log TGI (converted). It is filed as functional. In short, it runs like this: as §2
In test [25] the test system is Tumor Cell line. Briefly: Tested for in vitro inhibitory activity against drug concentration causing 50% cell growth inhibition in 56 human tumor cell lines derived from CNS cancer in test 5; log10 GI50. It counts as functional. In outline:
as §2

Test [26] deals with Tumor Cell line. The experiment in a line: Tested for in vitro inhibitory activity against drug concentration causing 50% cell growth inhibition in 56 human tumor cell lines derived from renal cancer in test 8; log10 GI50. It is filed as functional. In short, it runs like this: as §2
In test [27] the test system is Tumor Cell line. Briefly: Tested for in vitro inhibitory activity against drug concentration causing 50% cell death inhibition in 56 human tumor cell lines derived from Ovarian cancer in test 7; log10 LC50. Particulars: read-out: Log LC50 (the source's name) (converted). It is filed as functional. In outline:
as §2

For test [28], the species on record is Homo sapiens. Briefly: Tested for in vitro inhibitory activity against drug concentration causing 50% cell growth inhibition in 56 human tumor cell lines derived from Non-small-cell lung cancer in test 2; log10 GI50. It counts as functional. In short, it runs like this: as §2
Test [29] relates to Tumor Cell line. The experiment in a line: Tested for in vitro inhibitory activity against drug concentration causing total cell growth inhibition in 56 human tumor cell lines derived from colon cancer in test 4. Particulars: read-out: Log TGI (converted). It is filed as functional. In outline: as §2

With `COc1cc([C@@H]2c3cc4c(cc3[C@@H](O[C@@H]3O[C@@H]5CO[C@@H](C)O[C@H]5[C@H](O)[C@H]3O)[C@H]3COC(=O)[C@H]23)OCO4)cc(OC)c1O` [ETOPOSIDE], the GI50 in test [1] is 83200 nM; in [2], 63100 nM.
As for `COc1cc([C@@H]2c3cc4c(cc3[C@@H](Nc3ccc(F)cc3)[C@H]3COC(=O)[C@H]23)OCO4)cc(OC)c1O`, the CC50 in [3] is 61700 nM; in test [4], 1000 nM; in test [10], 61700 nM; in test [12], 63100 nM; in test [14] it was 1000 nM; in test [18], 66100 nM. Further, the CC50 in [19] is 61700 nM; in [20], 1000 nM; in test [27], 79400 nM. The TGI in test [5] is 977 nM; in [7], 12000 nM; in test [8] it was 8710 nM; in [9] it was 9770 nM; in [13], 11000 nM; in test [15], 12300 nM. The TGI is 9550 nM in test [17], 977 nM in test [24] and 1000 nM in [29]. Also, the GI50 is 1100 nM in test [6]; 708 nM in test [11]; 1410 nM in test [16]; 871 nM in test [21]; 813 nM in test [22]; 661 nM in [23]. The GI50 in test [25] was 1350 nM; in test [26] it was 646 nM; in [28], 813 nM.

In general, GI50 refers to the concentration at which growth is held to half of that of the control. Read a low GI50 as more potent growth inhibition. In general, TGI refers to the concentration giving total growth inhibition.

The values above are taken from ChEMBL document CHEMBL1127509, “Antitumor agents. 152. In vitro inhibitory activity of etoposide derivative NPF against human tumor cell lines and a study of its conformation by X-ray crystallography, molecular modeling, and NMR spectroscopy” (1994).
